Screening data (PubChem BioAssay)
This is one part of a sample in which hits are shown more often than they occur.
Insulin prom act: TRM-6 insulin promoter activation | activation, % at 2 µM | TRM-6 cells (human fetal islet line), insulin promoter eGFP reporter, imaging; plate-scaled: unstimulated 0, stimulated control 100 | 130,000 compounds, 0.81% hits;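 active means activation at 2 µM above a set limit, confirmed on inspection of the cell images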;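 further: share of cells whose green reporter signal exceeds an intensity cutoff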
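Material: TRM-6 insulin promoter–eGFP reporter cells. Buffer or medium: Low-glucose (5.5 mM) medium with tamoxifen. Probe or stimulus: tamoxifen at 0.75 µM added at seeding for reporter induction. Times: tamoxifen pre-incubation 15 h overnight, then compound exposure 48 h at 37 °C. Detection: high-content imaging of fixed cells with Hoechst nuclear stain.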
Numbers without * were called inactive.

SMILES	Insulin prom act
CCCn1nnc(NC(=O)c2ccc(Br)cc2)n1	-79
N#C/C(=C/c1ccc(-c2ccc(S(N)(=O)=O)cc2)o1)c1nc2ccccc2s1	257*
CCOC(=O)N1CCN(CCC(=O)Nc2cc([N+](=O)[O-])ccc2OC)CC1	331*
Cc1[nH]c(=O)[nH]c(=O)c1S(=O)(=O)N1CCC(C(=O)N2CCN(Cc3ccccc3)CC2)CC1	6
CCNC(=O)CC1C(=O)N(c2ccccc2)C(=O)N1CCc1ccc(OC)c(OC)c1 (stereo unspecified)	286
Cc1nn(C)cc1/C=C(/C#N)C(N)=O	6
COCCN(C(=O)/C=C/c1ccccc1)c1nnc(-c2cccnc2)s1	-5
Cc1ccc(NC2SC(=O)N(CC(=O)O)C2=O)cc1 (stereo unspecified)	-3
CCOC(=O)c1oc2cccc(OC(C)=O)c2c1C	286
Cc1ccn2c(c1)nc(=S)n2C(=O)c1ccco1	0
Cc1nn(Cc2ccc(Cl)cc2Cl)c(C)c1NC(=O)Cn1nc([N+](=O)[O-])c(Cl)c1C	650*
Cc1nccn1CC(O)Cn1c2ccccc2c2ccccc21 (stereo unspecified)	9
Cn1cc(CC(=O)NCCN2CCOCC2)c2ccccc21	0
COc1ccc(N2C(=O)CC(Nc3cccc(C(C)=O)c3)C2=O)cc1OC (stereo unspecified)	1
COc1ccc(NC(=S)NCCSc2ccc(Cl)cc2)c(OC)c1	-9
Cc1ccc(NC(=O)/C=C/c2ccc([N+](=O)[O-])s2)cc1	270*
Cc1ccccc1Oc1cc(-n2ncc(Cl)c(Cl)c2=O)ncn1	270*
Cc1ccc(N2C(=O)CN(Cc3sccc3C)C2=S)cc1C	-3
C#CCN1C(=O)S/C(=C/C=C/c2ccc(N(C)C)cc2)C1=O	270*
O=C(Nc1ccnc(-c2ccncc2)n1)c1ccc(F)cc1	340*
O=C(CN1CCCc2ccccc21)NCCc1ccc(Cl)cc1	300*
O=C(N/N=C/c1ccc[nH]1)c1ccncc1	7
CC(C)(C)NC(=O)NC(=O)COC(=O)CNS(=O)(=O)c1ccc(Br)cc1Cl	0
O=c1c(-c2ccco2)[n+]([O-])c2ccccc2n1OCc1ccccn1	-5
COc1ccc(C2(CNC(=O)Cc3ccc(OC)c(OC)c3)CCOCC2)cc1	-8
SMILES	Insulin prom act
O=C(NCCc1ccccn1)C1CC(=O)N(Cc2ccccc2Cl)C1 (stereo unspecified)	131*
CCCCC(=O)N(CCOC)c1nnc(-c2ccc(OC)cc2)s1	3
CC(c1ccccc1)N(NC(=O)C(O)(c1ccccc1)c1ccccc1)C(=O)c1ccccc1 (stereo unspecified)	162
CC1CCN(S(=O)(=O)c2ccc(C(=O)Nc3nnc(-c4ccccn4)o3)cc2)CC1	136
CC(=O)Nc1ccc(S(=O)(=O)NCCc2ccccn2)cc1	-7
COC(=O)c1cc(CNC(=O)c2cccc(Cl)c2Cl)ccc1OC	7
CCSc1n[nH]c(=S)s1	7
Cc1ccc2nc(/C(C#N)=C\c3ccc(Oc4ccc([N+](=O)[O-])cn4)cc3)[nH]c2c1	-4
CC(=O)c1cccc(NC(=O)N2CCCC2C(=O)NCc2ccc3c(c2)OCO3)c1 (stereo unspecified)	8
O=S(=O)(c1ccc2nc(SCc3cccc(Cl)c3)[nH]c2c1)N1CCOCC1	-2
COc1nc(Nc2ccc([N+](=O)[O-])cc2)nc(NC(C)C)n1	4
O=CNC(Cc1ccccc1)C(=O)O (stereo unspecified)	-7
CC(=O)c1c(C(C)=O)c(C)n(-c2ccc(O)cc2)c1C	-8
Cc1[nH]c2ccccc2c1SCC(=O)N1CCCCCC1	105
FC(F)(F)c1cc(-c2ccccc2)nc(N2CCOCC2)n1	-3
CCOCc1nnc(NC(=O)c2ccco2)s1	144
C/C(=N\Nc1nc2ccccc2[nH]1)c1ccc(N2CCOCC2)cc1	-75
CCC(=O)c1ccc(OCC(=O)NCC2(N3CCCCC3)CCCCC2)cc1	7
Cc1ccc(-c2nnc(Sc3nc4ccccc4o3)c3ccccc23)cc1	590*
CN(C)C(=O)COc1ccc2cc(-c3ccccc3)c(=O)oc2c1	-27
Cc1nc(NC(=O)COc2ccccc2)sc1C(=O)Nc1ccccc1	4
Cc1ccc(NN2C(=O)C=C(c3ccc(Cl)cc3)C2=O)cc1	-4
CNS(=O)(=O)c1ccc(Cl)nc1	8
COc1cccc(NC(=O)C2C3C=CC4(O3)C2C(=O)N(C2CC2)C4C(=O)NC2CCCCC2C)c1 (stereo unspecified)	810*
Cc1ccc(C(=O)Nc2nc(C)c(C(=O)Nc3ccc4c(c3)CCC4)s2)cc1	-7
CS(=O)(=O)N(CC(=O)N1CCCCCC1)Cc1ccc(Cl)cc1	-7
COC(=O)C1=C(C)Nc2c(c(=O)n(C)c(=O)n2C)C1c1ccc(C)cc1 (stereo unspecified)	-9
CC(C)CC(=O)Nc1ccccc1-c1nnn(CC(=O)N2CCc3ccccc3C2)n1	3
Cc1cc(C(=O)COC(=O)CN=C2NS(=O)(=O)c3ccccc32)c(C)n1CCc1ccc(Cl)cc1	0
